Tests used:
[1] = Inhibition of Escherichia coli PDHc-E1 expressed in Escherichia coli TB1 using sodium pyruvate as substrate and ThDP after 3 mins by 2,6-DCPIP based microplate reader method
How it was run: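 The enzyme (7.1 µM) was preincubated 3 min at 37 °C with varied inhibitor in 50 mM K3PO4 pH 7.2, 2.0 mM pyruvate and 0.8 mM 2,6-DCPIP. ThDP (0–200 µM) started the reaction, read as A600 decrease. IC50 came from a Hill fit of initial rates.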

[2] = Antibacterial activity against Synechocystis sp. PCC 6803; type: functional
Alternaria solani = experiment: Antifungal activity against Alternaria solani at 100 ug/ml; type: functional
Rhizoctonia solani = experiment: Antifungal activity against Rhizoctonia solani at 100 ug/ml; type: functional
[3] = test system: Colletotrichum orbiculare; experiment: Antifungal activity against Colletotrichum orbiculare at 100 ug/ml; type: functional
Botrytis cinerea = experiment: Antifungal activity against Botrytis cinerea at 100 ug/ml; type: functional
[4] = Antibacterial activity against Synechocystis sp. PCC 6803 at 10 uM; type: functional
Escherichia coli [5] = experiment: Inhibition of Escherichia coli PDHc-E1 expressed in Escherichia coli TB1 at 100 uM using sodium pyruvate as substrate after 3 mins by 2,6-DCPIP based microplate reader method
[6] = biological target: T1, Pyruvate dehydrogenase E1 component subunit alpha, somatic form, mitochondrial (Sus scrofa) (UniProt P29804); experiment: Inhibition of pig heart PDHc-E1 using sodium pyruvate as substrate at 100 uM after 3 mins by 2,6-DCPIP based microplate reader method
T1 sequence (whole entry): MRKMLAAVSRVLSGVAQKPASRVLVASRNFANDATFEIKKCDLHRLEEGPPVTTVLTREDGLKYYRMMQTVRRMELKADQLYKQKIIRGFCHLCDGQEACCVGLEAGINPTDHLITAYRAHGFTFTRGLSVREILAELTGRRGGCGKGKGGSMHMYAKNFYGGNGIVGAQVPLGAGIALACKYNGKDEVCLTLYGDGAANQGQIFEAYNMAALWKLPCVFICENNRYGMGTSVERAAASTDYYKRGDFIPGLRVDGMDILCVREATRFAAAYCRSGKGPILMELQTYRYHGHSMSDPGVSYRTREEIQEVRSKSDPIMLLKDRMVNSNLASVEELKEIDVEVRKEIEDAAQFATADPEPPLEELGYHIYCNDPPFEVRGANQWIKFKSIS

[7] = Inhibition of Escherichia coli PDHc-E1 E571A mutant expressed in Escherichia coli TB1 using sodium pyruvate as substrate and ThDP after 3 mins by 2,6-DCPIP based microplate reader method
How it was run: (§1)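 Point mutants were made by PCR mutagenesis on a pMAL-c2x-PDHc-E1 template, DpnI-digested and passed through DH5α. […] Assays used 7.1 µM enzyme, 50 mM K3PO4 pH 7.2, 2.0 mM pyruvate and 0.8 mM DCPIP, with 3 min preincubation at 37 °C and ThDP (0–200 µM) start. A600 was read and IC50 taken by Hill fit.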

[8] = Inhibition of Escherichia coli PDHc-E1 M194A mutant expressed in Escherichia coli TB1 using sodium pyruvate as substrate and ThDP after 3 mins by 2,6-DCPIP based microplate reader method; how it was run: as §1
Escherichia coli [9] = experiment: Selectivity index, ratio of IC50 for Escherichia coli PDHc-E1 H106A mutant to IC50 for Escherichia coli WT PDHc-E1
[10] = Inhibition of Escherichia coli PDHc-E1 E522A mutant expressed in Escherichia coli TB1 using sodium pyruvate as substrate and ThDP after 3 mins by 2,6-DCPIP based microplate reader method; how it was run: as §1
[11] = Inhibition of Escherichia coli PDHc-E1 F602A mutant expressed in Escherichia coli TB1 using sodium pyruvate as substrate and ThDP after 3 mins by 2,6-DCPIP based microplate reader method; how it was run: as §1
[12] = Inhibition of Escherichia coli PDHc-E1 V192A mutant expressed in Escherichia coli TB1 using sodium pyruvate as substrate and ThDP after 3 mins by 2,6-DCPIP based microplate reader method; how it was run: as §1
[13] = Inhibition of Escherichia coli TB1 PDHc-E1 K392A mutant expressed in Escherichia coli TB1 using sodium pyruvate as substrate and ThDP after 3 mins by 2,6-DCPIP based microplate reader method; how it was run: as §1
[14] = Inhibition of Escherichia coli TB1 PDHc-E1 H106A mutant expressed in Escherichia coli TB1 using sodium pyruvate as substrate and ThDP after 3 mins by 2,6-DCPIP based microplate reader method; how it was run: as §1
Escherichia coli [15] = experiment: Selectivity index, ratio of IC50 for Escherichia coli PDHc-E1 K392A mutant to IC50 for Escherichia coli WT PDHc-E1

Row | Structure (SMILES) | IC50 [1] | EC50 [2] | inhibition (Escherichia coli [5]) | inhibition [6] | IC50 [7] | IC50 [8] | Ratio IC50 (Escherichia coli [9]) | IC50 [10] | IC50 [11] | IC50 [12] | IC50 [13] | IC50 [14] | Ratio IC50 (Escherichia coli [15]) | inhibition at 100 µg/mL (Alternaria solani) | inhibition at 100 µg/mL (Rhizoctonia solani) | inhibition at 100 µg/mL [3] | inhibition at 100 µg/mL (Botrytis cinerea) | inhibition at 10 µM [4]
1 | CNc1nc(C(F)(F)F)c(-c2nnc(SCc3cn(Cc4cnc(C)nc4N)nn3)n2N)s1 | 15.7 µM | 9.86 µM | – | – | – | – | – | – | – | – | – | – | – | 21% | 11% | 28% | 8% | –
2 | CNc1nc(C)c(-c2nnc(SCc3cn(Cc4cnc(C)nc4N)nn3)n2N)s1 | 11.1 µM | 2.99 µM | – | – | – | – | – | – | – | – | – | – | – | 25% | 17% | 16% | 11% | 90%
3 | Cc1ncc(Cn2cc(CSc3nnc(-c4ccccc4Cl)o3)nn2)c(N)n1 | 12.4 µM | 2.28 µM | – | – | – | – | – | – | – | – | – | – | – | – | – | – | – | –
4 | Cc1ncc(Cn2cc(COc3ccccc3[N+](=O)[O-])nn2)c(N)n1 | 36.3 µM | > 50 µM | – | – | – | – | – | – | – | – | – | – | – | – | – | – | – | < 30%
5 | Cc1ncc(Cn2cc(COc3ccc(Cl)cc3)nn2)c(N)n1 | 26.4 µM | > 50 µM | – | – | – | – | – | – | – | – | – | – | – | – | – | – | – | < 30%
6 | Cc1ncc(Cn2cc(CSc3nnc(-c4ccc(C(F)(F)F)cc4)o3)nn2)c(N)n1 | 15.9 µM | 5.35 µM | – | – | – | – | – | – | – | – | – | – | – | 35% | 0% | 45% | 45% | 90%
7 | Cc1ncc(Cn2cc(CSc3nnc(-c4cccc([N+](=O)[O-])c4)o3)nn2)c(N)n1 | 10.4 µM | 5.14 µM | – | – | – | – | – | – | – | – | – | – | – | 48% | 60% | 40% | 59% | 90%
8 | Cc1ncc(Cn2cc(COc3ccccc3)nn2)c(N)n1 | 55.1 µM | > 50 µM | – | – | – | – | – | – | – | – | – | – | – | – | – | – | – | < 30%
9 | Cc1ncc(Cn2cc(CSc3nnc(-c4ccccc4[N+](=O)[O-])o3)nn2)c(N)n1 | 9.84 µM | 4.76 µM | – | – | – | – | – | – | – | – | – | – | – | 58% | 40% | 48% | 54% | 90%
10 | Cc1ncc(Cn2cc(CSc3nnc(-c4ccc([N+](=O)[O-])cc4Cl)o3)nn2)c(N)n1 | 12.8 µM | 6.37 µM | – | – | – | – | – | – | – | – | – | – | – | 35% | 46% | 38% | 54% | –
11 | Cc1ncc(Cn2cc(CSc3nnc(-c4ccccc4F)o3)nn2)c(N)n1 | 19.2 µM | 8.05 µM | – | – | – | – | – | – | – | – | – | – | – | 40% | 0% | 32% | 28% | –
12 | Cc1ncc(Cn2cc(COc3ccc(Cl)cc3Cl)nn2)c(N)n1 | 18.7 µM | > 50 µM | – | – | – | – | – | – | – | – | – | – | – | – | – | – | – | < 30%
13 | Cc1ncc(Cn2cc(CSc3nnc(-c4ccc(Cl)cc4Cl)o3)nn2)c(N)n1 | 13.2 µM | 5.99 µM | – | – | – | – | – | – | – | – | – | – | – | – | – | – | – | –

These reach a lower IC50 [1]. Values come first.

Row | IC50 [1] | EC50 [2] | inhibition (Escherichia coli [5]) | inhibition [6] | IC50 [7] | IC50 [8] | Ratio IC50 (Escherichia coli [9]) | IC50 [10] | IC50 [11] | IC50 [12] | IC50 [13] | IC50 [14] | Ratio IC50 (Escherichia coli [15]) | Structure (SMILES) | inhibition at 100 µg/mL (Alternaria solani) | inhibition at 100 µg/mL (Rhizoctonia solani) | inhibition at 100 µg/mL [3] | inhibition at 100 µg/mL (Botrytis cinerea) | inhibition at 10 µM [4]
14 | 9.11 µM | 5.34 µM | – | – | – | – | – | – | – | – | – | – | – | Cc1ncc(Cn2cc(CSc3nnc(-c4ccc(F)cc4)o3)nn2)c(N)n1 | 44% | 0% | 32% | 60% | 90%
15 | 8.8 µM | > 50 µM | – | – | – | – | – | – | – | – | – | – | – | Cc1ncc(Cn2cc(COc3ccc([N+](=O)[O-])cc3)nn2)c(N)n1 | – | – | – | – | < 30%
16 | 8.61 µM | 2.33 µM | – | – | – | – | – | – | – | – | – | – | – | Cc1ncc(Cn2cc(CSc3nnc(-c4cc([N+](=O)[O-])cc([N+](=O)[O-])c4)o3)nn2)c(N)n1 | 30% | 30% | 33% | 41% | 90%
17 | 7.87 µM | 5.15 µM | – | – | – | – | – | – | – | – | – | – | – | Cc1ncc(Cn2cc(CSc3nnc(-c4ccccc4)o3)nn2)c(N)n1 | 47% | 30% | 40% | 60% | 90%
18 | 7.59 µM | 9.04 µM | – | – | – | – | – | – | – | – | – | – | – | Cc1ncc(Cn2cc(CSc3nnc(-c4ccc([N+](=O)[O-])cc4)o3)nn2)c(N)n1 | 60% | 55% | 35% | 45% | –
19 | 7.08 µM | 5.25 µM | – | – | – | – | – | – | – | – | – | – | – | Cc1ncc(Cn2cc(CSc3nnc(-c4ccc(Cl)cc4)o3)nn2)c(N)n1 | 60% | 46% | 52% | 45% | 90%
20 | 7.02 µM | 2.3 µM | – | – | – | – | – | – | – | – | – | – | – | Cc1ncc(Cn2cc(CSc3nnc(-c4sc(N)nc4C)n3N)nn2)c(N)n1 | 29% | 16% | 26% | 16% | 90%
21 | 6.62 µM | 1.51 µM | 100% | 15.6% | – | – | – | – | – | – | – | – | – | CNc1nc(C)c(-c2nnc(SCc3cn(Cc4cnc(C)nc4N)nn3)o2)s1 | 44% | 11% | 26% | 31% | 90%
22 | 5.03 µM | 3.24 µM | – | – | – | – | – | – | – | – | – | – | – | Cc1ncc(Cn2cc(CSc3nnc(-c4sc(N)nc4C(F)(F)F)n3N)nn2)c(N)n1 | 21% | 11% | 35% | 20% | 90%
23 | 4.36 µM | 1.63 µM | 100% | 27.1% | – | – | – | – | – | – | – | – | – | Cc1ncc(Cn2cc(CSc3nnc(-c4sc(N)nc4C)o3)nn2)c(N)n1 | 56% | 11% | 24% | 31% | 90%
24 | 3.94 µM | 1.61 µM | 100% | 28.3% | – | – | – | – | – | – | – | – | – | Cc1ncc(Cn2cc(CSc3nnc(-c4sc(N)nc4C(F)(F)F)o3)nn2)c(N)n1 | 53% | 11% | 25% | 60% | 90%
25 | 0.97 µM | 0.83 µM | 100% | 26.1% | 5.02 µM | 19.1 µM | 11 | 10.8 µM | 5.08 µM | 33.2 µM | 20.4 µM | 11.6 µM | 20 | CNc1nc(C(F)(F)F)c(-c2nnc(SCc3cn(Cc4cnc(C)nc4N)nn3)o2)s1 | 41% | 14% | 36% | 50% | 90%
